Entries after “also recorded” stand apart in the source; their conditions may differ. Read-outs that look alike come from different tables or passages of the source.
How the values were obtained:
[1] = first- and second-generation DβH inhibitors; cited from earlier work
[2] = test system: dopamine-β-hydroxylase (DβH); details: cited from earlier work
[3] = cited from earlier work
[4] = type: in vivo, human; details: for AUClast test/reference geometric means ratio (GMR) / AUC∞ test/reference geometric means ratio (GMR) / Cmax test/reference geometric means ratio (GMR): fed (test) vs fasting (reference), n = 12
[5] = cited from earlier work; for Increase of the extent of systemic exposure with dose / Linearity of pharmacokinetics: once-daily 25-600 mg for 10 days
[6] = test system: dopamine-β-hydroxylase (DβH); details: cited from earlier work; remark: listed apart in the source
[7] = rat; cited from earlier work
[8] = cited from earlier work; remark: listed apart in the source
dogs = details: cited from earlier work
[9] = Tolerability in the food-effect study; type: in vivo, human
Procedure, shortened: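 Randomized two-period crossover in 12 healthy men (18–45 y, BMI 19–28 kg/m2). Each received a single 200 mg oral dose (four 50 mg capsules, 240 mL water) after a high-fat, high-calorie breakfast or a 10 h fast; washout ≥14 days; confined until 72 h post-dose. Adverse events monitored throughout, recording onset, offset, severity, relatedness, action and outcome. Vital signs, physical examination, hematology and biochemistry at each admission.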

[10] = test system: normotensive Wistar-Kyotos rats; details: cited from earlier work
Cynomolgus monkeys = details: cited from earlier work
rats = details: cited from earlier work
[11] = test system: male cardiomyopathic hamsters (Bio TO-2 dilated strain); details: male cardiomyopathic hamsters (Bio TO-2 dilated strain) with advanced congestive heart failure; cited from earlier work
[12] = test system: dopamine or noradrenaline levels in the brain; details: in contrast to peripheral tissues; cited from earlier work
[13] = test system: spontaneously hypertensive rats; details: cited from earlier work
mice = details: cited from earlier work
[14] = 200 mg single dose, fasting condition; cited from earlier work
[15] = first- and second-generation DβH inhibitors
[16] = 90% CI of GMR against the acceptance interval (80, 125)

CCN(CC)C(=S)S [diethyldithiocarbamate]
Side effects [1]: toxic side effects
Potency as DβH inhibitor [2, 15]: low potency
Selectivity for DβH [2, 15]: poor selectivity

CCCCc1ccc(C(=O)O)nc1 [fusaric acid]
Side effects [1]: toxic side effects
Potency as DβH inhibitor [2, 15]: low potency
Selectivity for DβH [2, 15]: poor selectivity

NCc1c[nH]c(=S)n1[C@H]1CCc2c(F)cc(F)cc2C1 [nepicastat]
Potency as DβH inhibitor ([2]; third-generation DβH inhibitor, compared with first and second generation): much greater potency
Crossing of the blood-brain barrier [3]: cross the blood-brain barrier

CC(=O)NCCc1c[nH]c(=S)n1[C@H]1COc2c(F)cc(F)cc2C1 [BIA 5-961]
Effect of food on AUC∞, AUClast and Cmax (systemic exposure) of the metabolite ([4]; etamicastat 200 mg administered in the presence of food vs fasting): significant decrease; also recorded: decreased
AUClast test/reference geometric means ratio (GMR) ([4]; single oral etamicastat 200 mg): 79.41%
AUC∞ test/reference geometric means ratio (GMR) ([4]; single oral etamicastat 200 mg): 83.47%
Cmax test/reference geometric means ratio (GMR) ([4]; single oral etamicastat 200 mg): 62.42%
Increase of the extent of systemic exposure with dose [5]: approximately dose-proportional
Linearity of pharmacokinetics [5]: linear pharmacokinetics
Activity of the metabolite [6]: inactive
Occurrence as metabolite of etamicastat [7]: major metabolic pathway
AUC in NAT2 rapid acetylators compared with poor acetylators [8]: markedly higher

Cl.NCCc1c[nH]c(=S)n1[C@H]1COc2c(F)cc(F)cc2C1 [etamicastat, (R)-5-(2-aminoethyl)-1-(6,8-difluorochroman-3-yl)-1,3-dihydroimidazole-2-thione hydrochloride]
Bioequivalence fed vs fasting for Cmax [4, 16]: did not fit the claim of bioequivalence; also recorded: does not fit the claim of bioequivalence
Bioequivalence fed vs fasting for extent of exposure (AUClast and AUC∞) [4, 16]: fulfilled the claim of bioequivalence; also recorded: remained within the acceptance interval; also recorded: remained unchanged
AUClast test/reference geometric means ratio (GMR) ([4]; single oral etamicastat 200 mg): 93.59%
AUC∞ test/reference geometric means ratio (GMR) ([4]; single oral etamicastat 200 mg): 96.47%
Cmax test/reference geometric means ratio (GMR) ([4]; single oral etamicastat 200 mg): 72.27%
Effect of food on tmax ([4]; fed vs fasting, Wilcoxon signed rank test): prolonged; also recorded: significantly delayed; also recorded: significantly increased
Decrease of Cmax as a result of food intake ([4]; fed vs fasting, single oral etamicastat 200 mg): 28%
No observed adverse effect level (dogs): 5 mg/kg/day
Increase of the extent of systemic exposure with dose [5]: approximately dose-proportional
Linearity of pharmacokinetics [5]: linear pharmacokinetics
Etamicastat dose recovered in urine in the form of etamicastat and BIA 5-961 ([5]; once-daily dosing): Approximately 40%
Time to attain steady-state plasma concentrations ([5]; once-daily dosing): up to 9 days
Tolerability ([5]; orally, doses up to 600mg once daily for 10 days, male healthy volunteers): appears to be well tolerated
Intensity of TEAEs ([9]; both periods): mild to moderate
Serious adverse events or discontinuations due to adverse events ([9]; both periods): no serious adverse events or discontinuations due to adverse events
Total number of treatment-emergent adverse events ([9]; both periods, single oral etamicastat 200 mg): six
Abnormalities in vital signs, ECG or laboratory safety tests ([9]; during the study): no clinically significant abnormality; also recorded: No clinically relevant abnormalities
Number of TEAEs ([9]; fed period (abdominal pain, asthenia, headache, intercostal pain)): four
Proportion of subjects reporting treatment-emergent adverse events ([9]; of 12 subjects, single oral etamicastat 200 mg, both periods): 33.3%
Overall tolerability ([9]; single oral 200 mg, fasting and fed periods, healthy male subjects): well tolerated
Heart rate ([10]; Wistar-Kyotos rats): did not affect
Systolic and diastolic blood pressure ([10]; normotensive Wistar-Kyotos rats): no changes
No observed adverse effect level (Cynomolgus monkeys): 20 mg/kg/day
No observed adverse effect level (rats): 30 mg/kg/day
Survival rates [11]: increased survival rates
Effect on dopamine or noradrenaline levels in the brain [12]: does not affect
Heart rate [13]: did not affect
Systolic and diastolic blood pressure [13]: reduced
No observed adverse effect level (mice): 30 mg/kg/day
AUClast, arithmetic mean [14]: 2026 ng·h/mL
AUC∞, arithmetic mean [14]: 2230 ng·h/mL
Cmax, arithmetic mean [14]: 202 ng/mL
t1/2, arithmetic mean [14]: 19.8 h
Effect of NAT1 phenotype on pharmacokinetics [8]: no relevant effect

CCN(CC)C(=S)SSC(=S)N(CC)CC [disulfiram]
Side effects [1]: toxic side effects
Potency as DβH inhibitor [2, 15]: low potency
Selectivity for DβH [2, 15]: poor selectivity
